Bioassay records (PubChem BioAssay)
PLK1 inh = PLK1 (human) kinase inhibition; P53350; recombinant PLK1 kinase, TR-FRET peptide phosphorylation; inhibition, % at 10 µM; 0.53% of 97,000 active; AID 619;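 active = inhibition of 50% or more in the single-concentration screen; inactive = inhibition below 50%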
LYP act = activators of human LYP (PTPN22) phosphatase; AID 697; 0.11% of 96,000 active; recombinant LYP, DiFMUP fluorescence; 0 = plate median, 100 = signal doubled; activation, % at 2 µM;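 active = activation at 2 µM above a set limit, the mean plus 5 SD, cut at about 37% in these data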
Plk1 PBD FP = Plk1 (human) PBD binding inhibition | P53350 | Plk1 PBD phosphopeptide binding, fluorescence polarization | inhibition, %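 (tested at about 20 µM)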 | 0.13% of 97,000 active | AID 693; in the data active = inhibition above about 34%, passing the limit was not always enough
LYP inh 2 = LYP (human) phosphatase inhibition. 0.21% of 96,000 active. Q9Y2R2. inhibition, % at 2 µM. recombinant LYP catalytic domain, DiFMUP fluorescence;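 active = inhibition at 2 µM at or above a set limit, the screen mean plus 3 SD, cut at about 24% in these data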
Rev-RRE block = disrupts HIV-1 Rev binding to RRE RNA | P05866 | 0.79% of 97,000 active | AID 704 | Rev peptide-RRE RNA binding, FRET | inhibition, % at 8 µM;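 active = inhibition above the screen-wide mean plus 3 SD, cut at about 35% in these data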
Target sequence (P05866 whole entry, looked up): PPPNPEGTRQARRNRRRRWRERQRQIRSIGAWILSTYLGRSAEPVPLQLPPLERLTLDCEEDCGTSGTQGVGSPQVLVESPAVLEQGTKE
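System: Cy5-labelled duplex RRE RNA binding fluorescein-labelled HIV Rev peptide; Signal: fluorescein-to-Cy5 FRET, 480 nm excitation; Also added: labelled Rev peptide; Compound: one concentration, 8 µM nominal; Buffer or medium: HEPES pH 7.5 salt buffer with EDTA; Read-out: % inhibition of FRET ratio versus controls; Schedule: 5 min preincubation and 15 min binding, 25 °C.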
EphB4 antag = blocks human EphB4 binding to ephrin-B2; P54760; EphB4 LBD / TNYL-RAW-Alexa532 peptide, fluorescence polarization; inhibition, % at 7 µM; 0.15% of 97,000 active; AID 720;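 active = inhibition above the screen-wide mean inhibition plus 3 SD, cut at about 15% in these data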
A number is an active result; – = inactive; · = no result shown; [ ] = dose if it differs, or a comment. Sampled rows, rich in hits. Any-hit rate of the full collection: about 2%.

SMILES	PLK1 inh	LYP act	Plk1 PBD FP	LYP inh 2	Rev-RRE block	EphB4 antag
COc1cc(/C=N/c2oc(-c3ccccc3)cc2C#N)ccc1O	–	–	–	–	40	–
CC(=O)c1c[nH]c2ccc(C)cc2c1=O	–	–	–	–	–	–
O=C(CSc1nnnn1Cc1ccccc1)Nc1ccc2c(c1)OCO2	–	–	–	–	–	18
COc1ccc(C2=CC(c3ccc(C)cc3)n3nnnc3N2)cc1 (stereo not given)	–	–	–	–	46.8	–
Cc1ccc2nc(N/N=C\c3ccc([N+](=O)[O-])o3)nc(-c3ccccc3)c2c1	–	–	–	–	58	–
COC(=O)CN1C(=O)S/C(=C/c2ccc(N3CCCCC3)o2)C1=O	–	–	–	–	140[fluorescence artefact?]	–
CNC(=O)c1ccc(-c2sc3nc(N4CCOCC4)c4c(c3c2N)CC(C)(C)OC4)o1	–	–	–	–	–	–
CCSC1=N/C(=C\c2ccc(-c3ccccc3[N+](=O)[O-])o2)C(=O)S1	–	–	–	–	54	–
N#C/C(=C/c1ccc(N2CCCCC2)o1)C(=O)Nc1ccc(Cl)cc1	–	–	–	–	139.3[fluorescence artefact?]	–
CCC(C)N1C(=O)/C(=C/c2c(NCCCOC(C)C)nc3c(C)cccn3c2=O)SC1=S (stereo not given)	–	–	–	–	126.1[fluorescence artefact?]	–
COc1ccc(/C=N/Nc2ccc([N+](=O)[O-])cc2)cc1Cn1cc([N+](=O)[O-])cn1	–	–	–	–	54	–
CC1CCc2cccc3c2N1c1cc(C#N)c(C#N)cc1O3 (stereo not given)	–	–	–	–	40	–
CCOC(=O)CN1C(=O)S/C(=C/c2ccc(N3CCCCC3)o2)C1=O	–	–	–	–	112[fluorescence artefact?]	–
CCc1nc2n[nH]c(N)c2c2c1CCCC2	–	–	–	–	–	–
CCC(=O)c1ccc(OCC(O)CN2CCOCC2)cc1 (stereo not given)	–	–	–	–	–	–
CN1C=CC2=C(C#N)C(N)C(C#N)(C#N)C(c3ccccc3)C2C1 (stereo not given)	–	–	–	–	64	–
COc1ccc(C2N=C(c3ccccc3)C(C)(C)N2O)cc1 (stereo not given)	–	–	–	–	–	–
FC(F)Sc1ccc(Nc2ncnc3nc[nH]c23)cc1	60	–	–	–	–	–
CCOc1cc(-c2c(C#N)c(N)nc3c2CCCC3C)ccc1O (stereo not given)	–	–	–	–	–	–
CCN(CC)S(=O)(=O)c1cc(C(=O)n2cccn2)c(Cl)cc1Cl	–	–	–	–	–	–
Cc1cccc2c(C(=O)O)c3c(nc12)CCCCC3	–	–	–	–	–	17
Cc1cccc(NC(=O)C23CCC(C)(C2Br)C3(C)C)c1 (stereo not given)	–	–	–	–	–	–
CCC(C)N=Cc1c(NCc2ccco2)nc2c(C)cccn2c1=O (stereo not given)	–	–	–	–	–	–
COc1ccc(CNCC(O)(c2ccc(Cl)cc2)c2ccc(Cl)cc2)cc1	–	–	–	–	–	–
COC(=O)/C(=C(/F)Sc1cc(C)c(O)c(C)c1)C(F)(F)F	–	–	–	–	–	–
SMILES	PLK1 inh	LYP act	Plk1 PBD FP	LYP inh 2	Rev-RRE block	EphB4 antag
COCCNC(=O)c1onc(CSc2ccc(C(C)C)cc2)c1C(=O)O	–	–	–	–	–	–
O=C(CSc1nc(-c2ccco2)cc(C(F)(F)F)n1)NC1CCCC1	69	·	–	·	–	–
Cc1ccc(F)cc1NC(=O)C12CC3CC(C1)CC(n1cnc([N+](=O)[O-])n1)(C3)C2	–	–	–	–	–	–
COc1ccc(CN2C(=O)C(O)(CC(=O)c3ccc4c(c3)OCO4)c3ccccc32)cc1OC (stereo not given)	–	–	–	–	–	–
Nc1c(C(=O)NCc2ccco2)c2nc3ccccc3nc2n1CCc1ccccc1F	–	–	–	25	–	–
CCCN1C(=O)/C(=C/c2c(NCCCOC(C)C)nc3c(C)cccn3c2=O)SC1=S	–	–	–	–	93.7[fluorescence artefact?]	–
CCOC(=O)c1c(C)[nH]c(C(=O)COC(=O)C2(C)CC2(Cl)Cl)c1C (stereo not given)	–	–	–	–	–	–
N#CC(c1nc2ccccc2nc1N1CCCC1)S(=O)(=O)c1ccccc1 (stereo not given)	–	–	–	–	82[fluorescence artefact?]	–
Cc1ccc(C)c(S(=O)(=O)C(C#N)c2nc3ccccc3nc2N2CCCC2)c1 (stereo not given)	–	–	–	–	64	–
N=c1n(CCN2CCCCC2)c2ccccc2n1CC(O)c1ccc(Cl)c(Cl)c1 (stereo not given)	63	–	–	–	–	–
CCN(CC)c1ccc2cc(C(C)=O)c(=O)oc2c1	–	–	–	–	126[fluorescence artefact?]	–
COC(=O)c1sccc1-n1cccc1C(=O)N1CCOCC1	–	–	–	59.8	–	–
O=C(CSc1cn(CCNC(=O)c2cccs2)c2ccccc12)NCc1ccccc1	–	–	–	–	–	–
CCCCNC(=O)c1onc(CSc2cccc3ccccc23)c1C(=O)O	–	–	–	–	–	–
CC(c1ccccc1)N1C(=O)CC(Sc2ncccc2C(=O)O)C1=O (stereo not given)	–	–	–	–	–	–
CC(C)Cc1nc2n[nH]c(N)c2c2c1CCCC2	69	–	–	–	–	–
Cc1ccc(Nc2cc(C)nn2-c2nc(C)cc(C)n2)cc1	–	–	–	–	–	–
O=C(CSc1nnc2scc(-c3ccccc3)n12)Nc1nsc(-c2ccccc2)n1	–	–	–	–	–	–
CCCc1c(C)c2c(C)[nH]nc2oc1=O	58.1	–	–	–	–	–
COc1ccccc1NC(=O)c1ccc(S(=O)(=O)N2CCOCC2)cc1	–	–	–	–	–	–
O=C(CCC(=O)c1cccs1)Nc1ccc(F)c(F)c1F	–	–	–	–	–	–
O=C(NCCN1C(=O)C2C3C=CC(C3)C2C1=O)NCc1ccccc1 (stereo not given)	54.2	·	–	·	–	–
c1csc(Cc2nc(-c3ccc(-n4cccc4)cc3)no2)c1	–	–	–	–	–	–
COc1cccc(-c2nc(CS(=O)CC(=O)NC3CC3)c(C)o2)c1 (stereo not given)	69.3	·	–	·	–	–
Cc1nc2c(n1C1CCCCC1)C(=O)c1ccccc1C2=O	–	–	–	–	–	–
CCOc1ccc(NC(=O)C2CCN(C(=O)NC3CCCCC3)CC2)cc1	52	–	–	–	–	–
COc1ccc(OC)c(/C=c2\sc3nc(-c4cccs4)nn3c2=O)c1	–	–	–	–	57	–
